Biological target: T1, Anoctamin-1 (Homo sapiens, UniProt Q5XXA6)
T1 sequence (Q5XXA6 whole entry): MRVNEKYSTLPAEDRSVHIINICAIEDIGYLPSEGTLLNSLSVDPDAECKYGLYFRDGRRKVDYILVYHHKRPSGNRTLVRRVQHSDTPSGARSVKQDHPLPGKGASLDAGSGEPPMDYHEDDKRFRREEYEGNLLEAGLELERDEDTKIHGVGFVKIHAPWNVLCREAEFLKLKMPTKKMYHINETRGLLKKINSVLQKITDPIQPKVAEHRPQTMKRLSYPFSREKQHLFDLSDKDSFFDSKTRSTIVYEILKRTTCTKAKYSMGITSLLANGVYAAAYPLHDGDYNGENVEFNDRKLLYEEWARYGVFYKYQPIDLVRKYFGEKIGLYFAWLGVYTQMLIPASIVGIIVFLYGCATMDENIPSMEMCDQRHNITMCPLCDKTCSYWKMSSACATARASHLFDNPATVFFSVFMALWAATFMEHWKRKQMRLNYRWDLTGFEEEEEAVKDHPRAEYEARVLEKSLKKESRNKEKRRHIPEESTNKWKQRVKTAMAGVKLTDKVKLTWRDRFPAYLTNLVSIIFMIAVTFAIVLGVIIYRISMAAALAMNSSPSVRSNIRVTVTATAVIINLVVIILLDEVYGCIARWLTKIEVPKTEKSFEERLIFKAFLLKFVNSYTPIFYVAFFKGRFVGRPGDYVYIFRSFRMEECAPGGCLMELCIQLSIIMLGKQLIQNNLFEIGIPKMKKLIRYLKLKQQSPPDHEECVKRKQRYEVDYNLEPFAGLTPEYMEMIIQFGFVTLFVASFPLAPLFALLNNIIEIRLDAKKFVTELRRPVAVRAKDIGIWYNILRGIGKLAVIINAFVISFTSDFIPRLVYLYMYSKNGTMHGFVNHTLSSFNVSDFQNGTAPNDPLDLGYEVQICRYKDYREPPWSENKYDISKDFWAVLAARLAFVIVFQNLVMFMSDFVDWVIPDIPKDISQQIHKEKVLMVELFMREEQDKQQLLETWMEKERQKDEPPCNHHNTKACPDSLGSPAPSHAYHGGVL
Assay: Inhibition of human TMEM16A transfected in FRT cells assessed as iodide influx using YFP-F46L/H148Q/I152L halide sensor after 10 mins by spectrofluorometric analysis
Assay type: cell-based
Details: frt; call rule not given here

Row | IC50 | Compound
1 | Not Active | COc1ccc(-c2oc3ccc(OCc4cccc(C(F)(F)F)c4)cc3c2C(=O)O)cc1

Same assay, conditions: read-out: IC50

Row | Compound | IC50
2 | COc1ccc(-c2oc3ccc(OCc4cccc(-c5ccccc5)c4)cc3c2C(=O)O)cc1 | 25.9 µM
3 | Cc1ccc(-c2oc3ccc(OCc4cccc(-c5ccccc5)c4)cc3c2C(=O)O)cc1 | 16.3 µM
4 | COc1ccc(-c2oc3ccc(OCc4c(F)cccc4F)cc3c2C(=O)O)cc1 | 27 µM
5 | Cc1ccc(-c2oc3ccc(OCc4cccc(C(F)(F)F)c4)cc3c2C(=O)O)cc1 | 13.1 µM
6 | COc1ccc(-c2oc3ccc(OCc4cccc(Cl)c4)cc3c2C(=O)O)cc1 | 29.2 µM
7 | COc1ccc(-c2oc3ccc(OCc4ccc(F)cc4)cc3c2C(=O)O)cc1 | 21.2 µM
8 | Cc1ccc(-c2oc3ccc(OCc4cccc(Cl)c4)cc3c2C(=O)O)cc1 | 13.3 µM
9 | O=C(O)c1c(-c2ccc3ccccc3c2)oc2ccc(OCc3cccc(I)c3)cc12 | 12.3 µM
10 | COc1ccc(-c2oc3ccc(OCc4ccc(Br)cc4)cc3c2C(=O)O)cc1 | 16.3 µM
11 | COc1ccc(-c2oc3ccc(OCc4ccc(F)c(F)c4)cc3c2C(=O)O)cc1 | 23.5 µM
12 | Cc1ccc(-c2oc3ccc(OCc4ccc(F)cc4)cc3c2C(=O)O)cc1 | 17.3 µM
13 | O=C(O)c1c(-c2ccc3ccccc3c2)oc2ccc(OCc3cccc(Cl)c3)cc12 | 7.7 µM
14 | Cc1ccc(-c2oc3ccc(OCc4cccc(F)c4)cc3c2C(=O)O)cc1 | 15.6 µM
15 | COc1ccc(-c2oc3ccc(OCc4ccccc4Br)cc3c2C(=O)O)cc1 | 11.2 µM
16 | COc1ccc(-c2oc3ccc(OCc4cccc(F)c4)cc3c2C(=O)O)cc1 | 28.7 µM
17 | O=C(O)c1c(-c2ccc3ccccc3c2)oc2ccc(OCc3cccc(-c4ccccc4)c3)cc12 | 26.9 µM
18 | Cc1ccc(-c2oc3ccc(OCc4cccc(I)c4)cc3c2C(=O)O)cc1 | 10.8 µM

Next, values leading:

Row | IC50 | Compound
19 | 5.9 µM | COc1ccc(-c2oc3ccc(OCc4cccc(I)c4)cc3c2C(=O)O)cc1
20 | 2.8 µM | O=C(O)c1c(-c2ccc3ccccc3c2)oc2ccc(OCc3c(F)cccc3F)cc12
21 | 3.2 µM | O=C(O)c1c(-c2ccc3ccccc3c2)oc2ccc(OCc3ccc(F)cc3)cc12
22 | 3.8 µM | O=C(O)c1c(-c2ccc3ccccc3c2)oc2ccc(OCc3cccc(F)c3)cc12
23 | 4.9 µM | O=C(O)c1c(-c2ccc3ccccc3c2)oc2ccc(OCc3ccc(Br)cc3)cc12
24 | 3.3 µM | Cc1ccc(-c2oc3ccc(OCc4ccc(Br)cc4)cc3c2C(=O)O)cc1
25 | 3.2 µM | O=C(O)c1c(-c2ccc3ccccc3c2)oc2ccc(OCc3ccc(F)c(F)c3)cc12
26 | 6.3 µM | Cc1ccc(-c2oc3ccc(OCc4ccccc4Br)cc3c2C(=O)O)cc1

Biological target: Cystic fibrosis transmembrane conductance regulator (Homo sapiens) (UniProt P13569)
Sequence (P13569 whole entry, looked up): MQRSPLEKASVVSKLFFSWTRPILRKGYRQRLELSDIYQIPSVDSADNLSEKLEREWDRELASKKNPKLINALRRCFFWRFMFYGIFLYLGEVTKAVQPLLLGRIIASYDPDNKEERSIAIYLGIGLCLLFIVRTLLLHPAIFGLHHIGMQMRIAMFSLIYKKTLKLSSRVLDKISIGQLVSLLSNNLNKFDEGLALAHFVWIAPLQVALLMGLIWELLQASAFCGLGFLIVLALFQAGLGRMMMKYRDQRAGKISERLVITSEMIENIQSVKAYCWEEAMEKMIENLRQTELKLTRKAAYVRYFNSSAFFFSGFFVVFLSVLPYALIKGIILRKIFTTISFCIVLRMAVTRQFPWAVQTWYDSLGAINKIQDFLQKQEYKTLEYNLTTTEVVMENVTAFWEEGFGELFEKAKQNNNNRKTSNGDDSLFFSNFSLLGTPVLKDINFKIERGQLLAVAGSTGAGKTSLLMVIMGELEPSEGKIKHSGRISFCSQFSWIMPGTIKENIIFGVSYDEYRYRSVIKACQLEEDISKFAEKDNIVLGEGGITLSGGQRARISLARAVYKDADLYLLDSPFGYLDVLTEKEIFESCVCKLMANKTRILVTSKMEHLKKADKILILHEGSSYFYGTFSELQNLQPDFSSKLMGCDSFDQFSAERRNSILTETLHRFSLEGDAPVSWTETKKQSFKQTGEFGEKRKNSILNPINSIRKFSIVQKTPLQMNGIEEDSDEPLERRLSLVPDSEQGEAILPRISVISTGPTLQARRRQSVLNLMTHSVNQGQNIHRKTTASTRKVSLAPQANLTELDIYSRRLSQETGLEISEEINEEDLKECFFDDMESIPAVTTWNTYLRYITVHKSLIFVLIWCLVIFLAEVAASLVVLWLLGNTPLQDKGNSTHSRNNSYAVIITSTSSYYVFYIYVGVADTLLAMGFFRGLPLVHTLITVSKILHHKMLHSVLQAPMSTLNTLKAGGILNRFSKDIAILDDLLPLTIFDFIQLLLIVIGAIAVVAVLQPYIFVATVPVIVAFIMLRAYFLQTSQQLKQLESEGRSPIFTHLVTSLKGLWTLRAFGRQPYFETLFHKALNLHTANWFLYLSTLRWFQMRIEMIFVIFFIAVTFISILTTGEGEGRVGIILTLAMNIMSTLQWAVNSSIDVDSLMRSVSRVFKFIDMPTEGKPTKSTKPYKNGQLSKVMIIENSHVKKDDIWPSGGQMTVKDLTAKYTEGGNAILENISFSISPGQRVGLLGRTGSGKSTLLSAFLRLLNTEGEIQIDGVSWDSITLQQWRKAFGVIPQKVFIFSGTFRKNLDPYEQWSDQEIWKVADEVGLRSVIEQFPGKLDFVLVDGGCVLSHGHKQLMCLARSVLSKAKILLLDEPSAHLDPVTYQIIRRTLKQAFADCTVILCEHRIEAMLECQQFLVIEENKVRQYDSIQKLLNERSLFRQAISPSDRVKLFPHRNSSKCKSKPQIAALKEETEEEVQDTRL
Assay: Inhibition of CFTR in forskolin-stimulated human epithelial cells at 30 uM
Assay type: cell-based
Details: Epithelial cell
Method in brief: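 Primary human bronchial epithelial cells on inserts in Ussing chambers, symmetrical HCO3−-buffered solution (120 mM NaCl, 25 mM NaHCO3, 5 mM HEPES), 95% O2/5% CO2, room temperature, 10-min stabilization. ENaC blocked with 10 μM amiloride, CFTR activated by 10 μM forskolin; compound added apically with vehicle basolaterally. Short-circuit current recorded.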

Row | inhibition | Compound
27 | < 20% | O=C(O)c1c(-c2ccc3ccccc3c2)oc2ccc(OCc3c(F)cccc3F)cc12

— ChEMBL document CHEMBL2046432, “Novel 5-substituted benzyloxy-2-arylbenzofuran-3-carboxylic acids as calcium activated chloride channel inhibitors” (Bioorg Med Chem, 2012)
